Measured values: ChEMBL document CHEMBL1833940, “Discovery of 3-(2,6-dichloro-3,5-dimethoxy-phenyl)-1-{6-[4-(4-ethyl-piperazin-1-yl)-phenylamino]-pyrimidin-4-yl}-1-methyl-urea (NVP-BGJ398), a potent and selective inhibitor of the fibroblast growth factor receptor family of receptor tyrosine kinase” (J Med Chem, 2011)

What was measured:
BaF3 = assay: Antiproliferative activity against mouse BAF3 cell line transformed with TEL-FGFR3 construct after 48 hrs by luciferase bioluminescent assay; assay type: functional, cell-based; details: BaF3, 48 h
Procedure, shortened: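 IL-3-independent BaF3 or BaF3 Tel-TK cells were grown in RPMI-1640 with 10% FBS and seeded at 4250 cells/well in 384-well plates. Compound serially diluted in DMSO was pin-transferred, followed by 48 h at 37 °C, 5% CO2. Viability was read by Bright-Glo luciferase luminescence.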

Cytochrome P450 2C19 = Cytochrome P450 2C19 (Homo sapiens, UniProt P33261); assay: Inhibition of CYP2C19 using CEC as substrate; assay type: ADME
Procedure, shortened: (§1)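 Human CYP450 inhibition was measured with isoform-specific fluorogenic probe substrates: CEC for 1A2 and 2C19, MFC for 2C9, AMMC for 2D6. Incubation was at 37 °C with an NADPH-regenerating system in 384-well format. Metabolite was quantified by fluorescence, and IC50 was obtained by curve fitting.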

Cytochrome P450 3A4 [1] = biological target: T1, Cytochrome P450 3A4 (Homo sapiens, UniProt P08684); assay: Inhibition of CYP3A4 using BFC as substrate
Cytochrome P450 3A4 [2] = biological target: T1, Cytochrome P450 3A4; assay: Inhibition of CYP3A4 using DBF as substrate
Cytochrome P450 2C9 = Cytochrome P450 2C9 (Homo sapiens, UniProt P11712); assay: Inhibition of CYP2C9 using MFC as substrate; assay type: ADME; procedure, shortened: as §1
Cytochrome P450 2D6 = Cytochrome P450 2D6 (Homo sapiens, UniProt P10635); assay: Inhibition of CYP2D6 using AMMC as substrate; assay type: ADME; procedure, shortened: as §1
Cytochrome P450 1A2 = biological target: T2, Cytochrome P450 1A2 (Homo sapiens, UniProt P05177); assay: Inhibition of CYP1A2 using CEC as substrate; assay type: ADME; procedure, shortened: as §1
T2 sequence (P05177 whole entry): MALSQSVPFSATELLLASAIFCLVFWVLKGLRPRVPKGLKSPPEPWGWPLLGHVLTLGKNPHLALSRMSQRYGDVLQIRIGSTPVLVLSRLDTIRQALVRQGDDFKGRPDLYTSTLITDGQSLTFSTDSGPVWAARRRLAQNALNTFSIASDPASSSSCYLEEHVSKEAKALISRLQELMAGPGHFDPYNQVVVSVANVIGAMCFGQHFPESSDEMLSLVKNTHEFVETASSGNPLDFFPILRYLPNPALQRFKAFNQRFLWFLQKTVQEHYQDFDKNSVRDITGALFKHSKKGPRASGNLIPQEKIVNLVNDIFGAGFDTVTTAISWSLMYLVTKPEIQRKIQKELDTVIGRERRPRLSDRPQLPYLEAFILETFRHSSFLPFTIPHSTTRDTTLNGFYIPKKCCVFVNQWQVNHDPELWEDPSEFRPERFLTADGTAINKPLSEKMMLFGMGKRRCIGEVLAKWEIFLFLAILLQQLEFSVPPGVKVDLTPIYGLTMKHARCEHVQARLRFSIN

Sequence of Cytochrome P450 2C9 (P11712 whole entry): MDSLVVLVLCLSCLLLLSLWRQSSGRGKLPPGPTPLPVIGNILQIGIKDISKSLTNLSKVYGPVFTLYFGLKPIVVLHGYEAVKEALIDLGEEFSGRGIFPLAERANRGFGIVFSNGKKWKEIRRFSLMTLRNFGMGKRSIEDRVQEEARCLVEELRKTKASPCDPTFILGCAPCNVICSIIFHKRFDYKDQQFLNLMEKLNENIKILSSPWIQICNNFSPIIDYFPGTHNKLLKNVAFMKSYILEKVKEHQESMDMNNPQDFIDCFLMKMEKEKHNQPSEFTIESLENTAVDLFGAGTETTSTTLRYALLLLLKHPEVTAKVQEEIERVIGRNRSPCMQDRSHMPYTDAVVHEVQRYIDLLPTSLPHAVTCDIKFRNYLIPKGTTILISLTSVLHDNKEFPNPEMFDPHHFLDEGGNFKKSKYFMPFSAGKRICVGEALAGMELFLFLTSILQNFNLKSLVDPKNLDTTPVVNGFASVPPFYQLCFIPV
T1 sequence (P08684 whole entry): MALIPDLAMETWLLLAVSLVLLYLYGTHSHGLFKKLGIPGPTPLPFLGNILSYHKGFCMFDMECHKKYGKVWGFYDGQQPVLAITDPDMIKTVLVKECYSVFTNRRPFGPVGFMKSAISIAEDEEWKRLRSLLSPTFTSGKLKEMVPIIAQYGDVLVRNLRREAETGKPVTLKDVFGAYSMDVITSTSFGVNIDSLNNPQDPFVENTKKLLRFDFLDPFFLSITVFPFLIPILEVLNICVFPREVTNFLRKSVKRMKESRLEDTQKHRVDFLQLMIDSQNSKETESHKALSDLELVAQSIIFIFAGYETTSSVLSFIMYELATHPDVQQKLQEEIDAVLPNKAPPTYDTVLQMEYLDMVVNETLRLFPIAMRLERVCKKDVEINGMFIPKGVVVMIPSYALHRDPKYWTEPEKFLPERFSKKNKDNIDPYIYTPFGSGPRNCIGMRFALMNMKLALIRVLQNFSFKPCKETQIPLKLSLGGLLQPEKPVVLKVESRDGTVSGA
Sequence of Cytochrome P450 2D6 (P10635 whole entry): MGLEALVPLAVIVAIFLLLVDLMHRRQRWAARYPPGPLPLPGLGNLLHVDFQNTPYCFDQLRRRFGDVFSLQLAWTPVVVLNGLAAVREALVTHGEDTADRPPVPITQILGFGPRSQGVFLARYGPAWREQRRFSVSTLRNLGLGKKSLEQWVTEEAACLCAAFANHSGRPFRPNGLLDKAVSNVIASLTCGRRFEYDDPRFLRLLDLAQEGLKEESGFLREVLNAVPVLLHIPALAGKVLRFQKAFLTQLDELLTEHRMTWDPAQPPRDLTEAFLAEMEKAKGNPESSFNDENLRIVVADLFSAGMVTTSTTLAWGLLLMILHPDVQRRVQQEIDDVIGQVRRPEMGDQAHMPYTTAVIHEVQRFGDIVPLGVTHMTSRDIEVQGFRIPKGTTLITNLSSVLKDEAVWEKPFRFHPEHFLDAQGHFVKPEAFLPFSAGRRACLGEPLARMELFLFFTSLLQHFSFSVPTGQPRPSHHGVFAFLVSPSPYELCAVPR
Sequence of Cytochrome P450 2C19 (P33261 whole entry, canonical isoform): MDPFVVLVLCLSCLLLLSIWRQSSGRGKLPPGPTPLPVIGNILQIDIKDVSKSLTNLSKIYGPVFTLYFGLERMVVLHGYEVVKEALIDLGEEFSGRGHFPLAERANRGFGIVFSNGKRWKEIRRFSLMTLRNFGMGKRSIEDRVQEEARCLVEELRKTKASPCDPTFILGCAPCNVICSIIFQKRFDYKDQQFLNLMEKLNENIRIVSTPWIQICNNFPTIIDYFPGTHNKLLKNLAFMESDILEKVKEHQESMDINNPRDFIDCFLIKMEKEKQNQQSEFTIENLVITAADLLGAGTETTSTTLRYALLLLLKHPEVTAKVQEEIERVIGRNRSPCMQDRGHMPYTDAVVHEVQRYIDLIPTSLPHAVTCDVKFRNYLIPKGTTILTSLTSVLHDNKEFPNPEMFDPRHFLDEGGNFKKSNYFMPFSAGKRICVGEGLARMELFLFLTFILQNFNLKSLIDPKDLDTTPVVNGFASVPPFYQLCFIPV

| Compound | IC50 (BaF3) [nM] | IC50 (Cytochrome P450 2C19) [nM] | IC50 (Cytochrome P450 3A4 [1]) [nM] | IC50 (Cytochrome P450 3A4 [2]) [nM] | IC50 (Cytochrome P450 2C9) [nM] | IC50 (Cytochrome P450 2D6) [nM] | IC50 (Cytochrome P450 1A2) [nM] |
| --- | --- | --- | --- | --- | --- | --- | --- |
| COc1ccc(Cl)c(NC(=O)N(C)c2cc(Nc3ccc(N4CCN(C)CC4)cc3)ncn2)c1Cl | 118 | – | – | – | – | – | – |
| CCN(C(=O)Nc1cc(OC)cc(OC)c1Cl)c1cc(Nc2ccc(N3CCN(C)CC3)cc2)ncn1 | 750 | – | – | – | – | – | – |
| COc1cc(NC(=O)Nc2cc(Nc3ccc(N4CCN(C)CC4)cc3)ncn2)c(Cl)c(OC)c1 | 832 | – | – | – | – | – | – |
| COc1ccc(Cl)c(NC(=O)Nc2cc(Nc3ccc(N4CCN(C)CC4)cc3)ncn2)c1Cl | 126 | – | – | – | – | – | – |
| COc1cc(NC(=O)N(C)c2cc(Nc3ccc(N4CCN(C)CC4)cc3)ncn2)c(Cl)c(OC)c1 | 635 | – | – | – | – | – | – |
| COc1ccc(Cl)c(NC(=O)Nc2cc(Nc3ccc(N4CCN(C)CC4)cc3)ncn2)c1 | 2220 | – | – | – | – | – | – |
| COc1cc(NC(=O)N(C)c2cc(Nc3ccc(N4CCN(C)CC4)cc3)ncn2)cc(OC)c1 | 1510 | – | – | – | – | – | – |

These reach a lower IC50 (BaF3). Values come first.

| IC50 (BaF3) [nM] | IC50 (Cytochrome P450 2C19) [nM] | IC50 (Cytochrome P450 3A4 [1]) [nM] | IC50 (Cytochrome P450 3A4 [2]) [nM] | IC50 (Cytochrome P450 2C9) [nM] | IC50 (Cytochrome P450 2D6) [nM] | IC50 (Cytochrome P450 1A2) [nM] | Compound |
| --- | --- | --- | --- | --- | --- | --- | --- |
| 14 | 1100 | 1200 | 6000 | 4000 | > 10000 | > 10000 | CCN1CCC(c2ccc(Nc3cc(N(C)C(=O)Nc4c(Cl)c(OC)cc(OC)c4Cl)ncn3)cc2)CC1 |
| 27 | 3600 | 1000 | > 10000 | > 10000 | > 10000 | > 10000 | COc1cc(OC)c(Cl)c(NC(=O)N(C)c2cc(Nc3ccc(CCCN(C)C)cc3)ncn2)c1Cl |
| 2 | 900 | 1100 | > 10000 | 1700 | > 10000 | > 10000 | COc1cc(OC)c(Cl)c(NC(=O)N(C)c2cc(Nc3cccc(N4CCN(C)CC4)c3)ncn2)c1Cl |
| 11 | 1400 | – | – | > 10000 | > 10000 | > 10000 | COc1cc(OC)c(Cl)c(NC(=O)N(C)c2cc(Nc3cccc(CN(C)C)c3)ncn2)c1Cl |
| 14 | 300 | 500 | > 10000 | > 10000 | > 10000 | 7000 | COc1cc(OC)c(Cl)c(NC(=O)N(C)c2cc(Nc3cccc(CN4CCN(C)CC4)c3)ncn2)c1Cl |
| 28 | > 10000 | > 10000 | 2500 | > 10000 | > 10000 | > 10000 | COc1cc(OC)c(Cl)c(NC(=O)N(C)c2cc(Nc3ccc(OCCN4CCCC4)cc3)ncn2)c1Cl |
